Test results taken from ChEMBL document CHEMBL3792330, “Designed Glycopeptidomimetics Disrupt Protein-Protein Interactions Mediating Amyloid β-Peptide Aggregation and Restore Neuroblastoma Cell Viability” (J Med Chem, 2016).
The source made the active and inactive calls. No cut-off for these calls is given here. *1 amine or outer side, *2 acyl side, *3 side chain or, on linkers, in order; H or OH if unused. Where a SMILES comes first, the peptide text is derived from it. [ ]: non-standard residue; d: D form. X1 = O=C(CCOC[C@H]1O[C@@H](OCCCN[*:1])[C@H](O)[C@@H](O)[C@@H]1O)[*:2]

Tests used:
[1] = biological target: Amyloid-beta precursor protein (Homo sapiens) (UniProt P05067); test: Inhibition of amyloid beta (1 to 42) (unknown origin) fibril formation assessed as decrease in fluorescence plateau at compound/protein ratio of 1/1 after 42 hrs by ThT fluorescence assay relative to control
Chain of Amyloid-beta precursor protein (Homo sapiens) (P05067 whole entry, the tested form may be a part): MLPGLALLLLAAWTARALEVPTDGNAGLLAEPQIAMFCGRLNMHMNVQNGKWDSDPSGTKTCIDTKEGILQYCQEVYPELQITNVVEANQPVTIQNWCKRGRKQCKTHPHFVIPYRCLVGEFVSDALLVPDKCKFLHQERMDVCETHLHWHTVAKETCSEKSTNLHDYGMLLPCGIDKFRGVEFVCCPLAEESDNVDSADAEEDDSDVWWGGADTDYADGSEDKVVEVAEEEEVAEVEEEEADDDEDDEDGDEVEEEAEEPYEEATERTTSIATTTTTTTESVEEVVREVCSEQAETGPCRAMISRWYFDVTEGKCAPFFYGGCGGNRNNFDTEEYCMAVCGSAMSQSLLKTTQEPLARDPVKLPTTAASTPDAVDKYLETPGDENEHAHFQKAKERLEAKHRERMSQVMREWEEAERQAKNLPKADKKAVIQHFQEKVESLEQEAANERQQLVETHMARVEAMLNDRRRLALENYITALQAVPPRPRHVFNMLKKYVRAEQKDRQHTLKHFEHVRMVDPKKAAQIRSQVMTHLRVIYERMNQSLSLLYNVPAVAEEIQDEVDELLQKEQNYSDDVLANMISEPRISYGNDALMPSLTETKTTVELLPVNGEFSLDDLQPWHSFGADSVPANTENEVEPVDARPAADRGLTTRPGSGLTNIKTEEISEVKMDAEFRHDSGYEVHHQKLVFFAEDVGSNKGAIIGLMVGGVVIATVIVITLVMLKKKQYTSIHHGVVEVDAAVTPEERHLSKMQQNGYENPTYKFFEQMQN
In short: (§1)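 Aβ1-42 (1 mM in 1% ammonia, diluted in buffer) added to a final 10 μM into 40 μM ThT in 10 mM Tris-HCl, 100 mM NaCl pH 7.4, with compound at 100, 50, 10 or 1 μM (0.5% DMSO), at room temperature. Ex/em 440/485 nm read for 42 h, in duplicate or triplicate, 2–4 runs. t1/2 and plateau F expressed relative to Aβ alone.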

[2] = biological target: Amyloid-beta precursor protein (Homo sapiens) (UniProt P05067); test: Inhibition of amyloid beta (1 to 42) (unknown origin) fibril formation assessed as decrease in fluorescence plateau at compound/protein ratio of 10/1 after 42 hrs by ThT fluorescence assay relative to control; settings: concentration not given here; in short: as §1
[3] = biological target: Amyloid-beta precursor protein (Homo sapiens) (UniProt P05067); test: Inhibition of amyloid beta (1 to 42) (unknown origin) fibril formation assessed as extension of aggregation half life at compound/protein ratio of 10/1 after 42 hrs by ThT fluorescence assay relative to control; design: Activity: scale not given: the % may be the effect or the level left; in short: as §1
[4] = biological target: Amyloid-beta precursor protein (Homo sapiens) (UniProt P05067); test: Inhibition of amyloid beta (1 to 42) (unknown origin) fibril formation assessed as extension of aggregation half life at compound/protein ratio of 1/1 after 42 hrs by ThT fluorescence assay relative to control; design: Activity: scale not given: the % may be the effect or the level left; in short: as §1
[5] = biological target: Amyloid-beta precursor protein (Homo sapiens) (UniProt P05067); test: Inhibition of amyloid beta (1 to 42) (unknown origin) fibril formation assessed as extension of aggregation half life at compound/protein ratio of 0.1/1 after 42 hrs by ThT fluorescence assay relative to control; design: Activity: scale not given: the % may be the effect or the level left; in short: as §1
[6] = biological target: Amyloid-beta precursor protein (Homo sapiens) (UniProt P05067); test: Inhibition of amyloid beta (1 to 42) (unknown origin) oligomerization assessed as remaining monomer level at compound/protein ratio of 1/1 after 12 hrs by capillary electrophoresis (reference value: 19%)
In short: (§2)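 Aβ1-42 pretreated in 0.16% NH4OH, lyophilized, then reconstituted at 100 μM in 20 mM phosphate pH 7.4 with 2.5% DMSO, compound/peptide 1/1. Species separated in fused silica capillary (50 μm ID) with 80 mM phosphate pH 7.4 background electrolyte, −20 kV, 25 °C. UV detection at 190 nm; profiles taken at 0 and 12 h.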

[7] = biological target: Amyloid-beta precursor protein (Homo sapiens) (UniProt P05067); test: Binding affinity to synthetic 15N,13C-labelled recombinant amyloid beta (1 to 42) (unknown origin) assessed as negative nuclear overhauser effect at 0.4 mM after 2.5 weeks by 2D NOESY method
In short: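 2D NOESY at 5 °C with 0.2 s mixing time. Synthetic Aβ1-42 in 50 mM sodium phosphate pH 7.4 with 10% D2O, ligand at 0.4 mM, recorded at 500 MHz.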

[8] = biological target: Amyloid-beta precursor protein (Homo sapiens) (UniProt P05067); test: Binding affinity to synthetic 15N,13C-labelled recombinant amyloid beta (1 to 42) (unknown origin) assessed as negative nuclear overhauser effect at 0.4 mM after 2.5 weeks by 1D 1H water LOGSY method
In short: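 WaterLOGSY at 5 °C in 50 mM sodium phosphate pH 7.4 with 10% D2O, synthetic Aβ1-42. Ligand at 0.4 mM. Selective water inversion with a 20 ms Gaussian pulse, 0.5 s mixing, 2 s recycle delay, 1200 scans (about 1 h), 500 MHz cryoprobe.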

[9] = biological target: Amyloid-beta precursor protein (Homo sapiens) (UniProt P05067); test: Binding affinity to synthetic 15N,13C-labelled recombinant amyloid beta (1 to 42) (unknown origin) at 0.4 mM after 2.5 weeks by saturation transfer difference method
In short: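 1D 1H STD at 5 °C in 50 mM sodium phosphate pH 7.4 with 10% D2O. Cascade of 50 ms Gaussian pulses (B1 0.1 kHz, 3 s total) applied alternately on-resonance at −0.7 ppm and off-resonance at +30 ppm. 320 scans (50 min). Ligand at 0.4 mM.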

[10] = biological target: Amyloid-beta precursor protein (Homo sapiens) (UniProt P05067); test: Binding affinity to amyloid beta (1 to 42) (unknown origin) by SPR analysis
In short: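 Aβ1-42 (0.05 μM in 10 mM sodium acetate pH 4.6) amine-coupled to an EDC/NHS-activated gold chip, then rinsed with 0.1% NH4OH to leave mainly monomer. Analytes in 150 mM PBS with 2% DMSO were injected at 12.5–200 μM for 1 min at 80 μL/min. DMSO solvent correction applied and the ethanolamine-blocked blank channel subtracted. Regeneration with 0.1% NH4OH.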

[11] = biological target: Amyloid-beta precursor protein (Homo sapiens) (UniProt P05067); test: Inhibition of amyloid beta (1 to 42) (unknown origin) fibril formation assessed as decrease in fluorescence plateau at compound/protein ratio of 0.1/1 after 42 hrs by ThT fluorescence assay relative to control; settings: concentration not given here; in short: as §1
[12] = biological target: Amyloid-beta precursor protein (Homo sapiens) (UniProt P05067); test: Inhibition of amyloid beta (1 to 42) (unknown origin) oligomerization assessed as formation of larger than dodecamers at compound/protein ratio of 1/1 at 12 hrs by capillary electrophoresis; in short: as §2
[13] = system: SH-SY5Y; test: Neuroprotective activity against amyloid beta (1 to 42)-induced toxicity in human SH-SY5Y cells assessed as reduction of cell death at 0.1 equiv after 24 hrs by MTS assay; assay type: functional; design: scale not given: the % may be the effect or the level left
In short: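 SH-SY5Y cells seeded at 20 000/well in low-serum Optimem, 24 h at 37°C, 5% CO2. Aβ1-42 at 50 μM in sterile PBS pre-incubated 24 h at room temperature with 1, 5, 10 or 50 μM inhibitor, or without inhibitor. The mix was diluted 1:10 into Optimem (5 μM Aβ final) and added to cells in quadruplicate. After a further 24 h, viability was read by MTS. Assay run twice.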

[14] = biological target: T1, Islet amyloid polypeptide (Homo sapiens) (UniProt P10997); test: Inhibition of human IAPP fibril formation assessed as decrease in final fluorescence intensity at compound/protein ratio of 10/1 by ThT fluorescence assay
T1 sequence (whole entry): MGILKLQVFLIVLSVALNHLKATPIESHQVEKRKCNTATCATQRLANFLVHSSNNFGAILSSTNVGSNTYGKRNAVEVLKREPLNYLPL

[15] = biological target: T1, Islet amyloid polypeptide (Homo sapiens); test: Inhibition of human IAPP fibril formation assessed as increase of aggregation half life at compound/protein ratio of 10/1 by ThT fluorescence assay
[16] = system: Plasma; test: Metabolic stability in 10% human plasma assessed as drug degradation at 1 uM after 24 hrs by HPLC analysis; assay type: ADME, cell-free
In short: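 Compounds taken from 40 μM DMSO stock to 1 μM in 10% human plasma/90% sterile PBS, held 24 h at 37 °C. Analysed by C18 HPLC with a 0–80% gradient (A: 0.1% TFA in water; B: 0.05% TFA in acetonitrile).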

[17] = biological target: Amyloid-beta precursor protein (Homo sapiens) (UniProt P05067); test: Inhibition of amyloid beta (1 to 42) (unknown origin) fibril formation at compound/protein ratio of 10/1, 1/1, 0.1/1 […] by ThT fluorescence assay
[18] = biological target: Amyloid-beta precursor protein (Homo sapiens) (UniProt P05067); test: Inhibition of amyloid beta (1 to 42) (unknown origin) aggregation assessed as scattered, short and scarce fiber formation at compound/protein ratio of 10/1 after 42 hrs by uranyl acetate staining-based transmission electron microscopy
In short: (§3)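 Samples prepared as for ThT: Aβ1-42 at 10 μM in 10 mM Tris-HCl, 100 mM NaCl pH 7.4, with or without compound at 10 or 100 μM. After 42 h, adsorbed 2 min onto carbon grids and negatively stained 45 s with 2% uranyl acetate. Imaged by TEM at 80 kV.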

[19] = system: SH-SY5Y; test: Neuroprotective activity against amyloid beta (1 to 42)-induced membrane damage in human SH-SY5Y cells at 0.1 to 5 uM after 24 hrs by LDH assay; assay type: functional, cell-based
In short: (§4)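 Aβ1-42 at 50 μM in sterile PBS pre-incubated 24 h at room temperature with 1, 5, 10 or 50 μM compound, then diluted 1:10 (5 μM Aβ final) onto SH-SY5Y cells. Cells seeded at 20 000/well in low-serum Optimem, 37 °C, 5% CO2, 24 h. Exposure a further 24 h in quadruplicate. MTS viability or LDH release read; assays repeated twice.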

[20] = system: SH-SY5Y; test: Neuroprotective activity against amyloid beta (1 to 42)-induced toxicity in human SH-SY5Y cells assessed as cell viability at 0.25 to 5 uM after 24 hrs by MTS assay; assay type: functional, cell-based; in short: as §4
[21] = biological target: Amyloid-beta precursor protein (Homo sapiens) (UniProt P05067); test: Inhibition of amyloid beta (1 to 42) (unknown origin) aggregation assessed as appearance of less dense fiber at compound/protein ratio of 1/1 after 42 hrs by uranyl acetate staining-based transmission electron microscopy; in short: as §3
[22] = biological target: Amyloid-beta precursor protein (Homo sapiens) (UniProt P05067); test: Inhibition of amyloid beta (1 to 42) (unknown origin) aggregation assessed as appearance of glubular aggregation at compound/protein ratio of 1/1 after 42 hrs by transmission electron microscopy; in short: as §3

inhibition [1]	inhibition [2]	Activity [3]	Activity [4]	inhibition ([1]; concentration not given here)	Activity [10]	inhibition [3]	SMILES	inhibition [11]	Stability [16]	Activity [19]	Activity [20]	other results
inactive	41%	379%	138%				COc1ccc(NC(C)=O)cc1C(=O)NNC(=O)[C@@H](NC(=O)CCOC[C@H]1OC(OCCCNC(=O)[C@@H](NC(=O)[C@H](C)NC(=O)OC(C)(C)C)C(C)C)[C@H](O)[C@@H](O)[C@@H]1O)C(C)C (stereo not given in full)					
	90%		165%	34%	Dose-dependent effect	Active	COc1ccc(NC(C)=O)cc1C(=O)NNC(=O)[C@H](CCCCN)NC(=O)CCOC[C@H]1O[C@@H](OCCCNC(=O)[C@@H](NC(=O)[C@H](C)N)C(C)C)[C@H](O)[C@@H](O)[C@@H]1O	16%				Activity [5]: 129%; Activity [6]: 52%; Activity [7]: Active; Activity [8]: Active; Activity [9]: Active; inhibition [12]: Active
	84%		154%	26%		Active	COc1ccc(NC(C)=O)cc1C(=O)NNC(=O)[C@H](CCCCN)NC(=O)CCOC[C@H]1OC(OCCCNC(=O)[C@@H](NC(=O)[C@H](C)NC(=O)OC(C)(C)C)C(C)C)[C@H](O)[C@@H](O)[C@@H]1O (stereo not given in full)					
inactive	56%	280%			Dose-dependent effect		COC(=O)[C@H](CC(C)C)NC(=O)[C@@H](NC(=O)CCOC[C@H]1O[C@@H](OCCCNC(=O)[C@@H](NC(=O)[C@H](C)N)C(C)C)[C@H](O)[C@@H](O)[C@@H]1O)C(C)C (H-AV[X1]VL-OMe)		Unstable	Active	Active	inhibition [4]: inactive

SMILES	inhibition [1]	inhibition [2]	Activity [3]	Activity [4]	inhibition ([1]; concentration not given here)	Activity [10]	inhibition [3]	inhibition [11]	Stability [16]	Activity [19]	Activity [20]	other results
COc1ccc(NC(C)=O)cc1C(=O)NNC(=O)[C@H](CCCCN)NC(=O)CCOC[C@H]1OC(OCCCNC(=O)[C@@H](NC(=O)[C@H](C)N)C(C)C)[C@H](O)[C@@H](O)[C@@H]1O (mixture of isomers)		87%		148%	29%	Dose-dependent effect	Active	23%	Stable	Active	Active	Activity [13]: 75%; inhibition [14]: inactive; inhibition [15]: inactive; inhibition [5]: inactive; inhibition [17]: Active; inhibition [18]: Active; inhibition [21]: Active; inhibition [22]: Active
